Source: ChEMBL document CHEMBL1687889, “Antitumor agents. 284. New desmosdumotin B analogues with bicyclic B-ring as cytotoxic and antitubulin agents” (J Med Chem, 2011)
Each block holds one compound with its values, some of them ahead of it. Active and inactive are the calls of the source. The calls are words filed in the database; no cut-off is given here.

What was measured:
KB = assay: Antiproliferative activity against human KB cells after 3 days by sulforhodamine B assay; assay type: functional; details: 72 h
Method in brief: (§1)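 Cells grown in RPMI-1640 with 25 mM HEPES, 0.25% sodium bicarbonate, 10% FBS and 100 μg/mL kanamycin. Exposed to compound for 3 days, with at most 0.5% v/v DMSO. Attached cells fixed in cold 50% TCA, stained with 0.4% sulforhodamine B, and the bound dye solubilized. A562 read. GI50 is the concentration giving a 50% absorbance drop versus untreated cells.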

PC-3 = assay: Antiproliferative activity against human PC3 cells after 3 days by sulforhodamine B assay; assay type: functional; details: PC-3, 72 h
MCF7 = assay: Antiproliferative activity against human MCF7 cells after 3 days by sulforhodamine B assay; assay type: functional; details: MCF7, 72 h
A549 = assay: Antiproliferative activity against human A549 cells after 3 days by sulforhodamine B assay; assay type: functional; details: A549, 72 h; method in brief: as §1
HepG2 = assay: Antiproliferative activity against human HepG2 cells after 3 days by sulforhodamine B assay; assay type: functional; details: HepG2, 72 h
Method in brief: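 Sulforhodamine B assay over 3 days in culture, with at most 0.5% v/v DMSO. Attached cells fixed in cold 50% TCA, stained with 0.4% SRB, and the dye solubilized. Absorbance read at 562 nm. GI50 is the concentration causing a 50% fall in absorbance relative to untreated cells.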

HCT-8 [1] = assay: Antiproliferative activity against human HCT8 cells after 3 days by sulforhodamine B assay; assay type: functional; details: HCT-8, 72 h; method in brief: as §1
[2] = Antiproliferative activity against human KBVIN cells after 3 days by sulforhodamine B assay; assay type: functional; details: 72 h; method in brief: as §1
[3] = Inhibition of tubulin assembly after 20 mins by turbidimetric assay; details: read-out: IC50
Method in brief: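 Turbidimetry at 350 nm. 10 μM (1.0 mg/mL) tubulin preincubated with compound for 15 min at 30 °C without GTP, then chilled, and 0.4 mM GTP added. Turbidity followed for 20 min at 30 °C after a temperature jump from 0 °C. IC50 is the concentration halving the turbidity increase relative to control.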

[4] = Displacement of [3H]colchicine from tubulin at 5 uM for 10 mins
Method in brief: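 1.0 μM tubulin incubated with 5.0 μM [3H]colchicine and 5.0 μM inhibitor for 10 min at 37 °C, when control samples reach about 40–60% of maximal colchicine binding. Result given as percent inhibition of colchicine binding.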

HCT-8 [5] = assay: Antiproliferative activity against human HCT8 cells at 20 ug/ml after 3 days by sulforhodamine B assay; assay type: functional, cell-based

SMILES: CCC1=C(O)c2c(oc(-c3cccc4ccccc34)cc2=S)C(CC)(CC)C1=S
GI50 (KB): 7.38 µM
GI50 (PC-3): 24.1 µM
GI50 (MCF7): 14.1 µM
GI50 (A549): 5.95 µM
GI50 (HepG2): 24.1 µM
GI50 (HCT-8 [1]): 13.3 µM
GI50 [2]: 5.95 µM

SMILES: CCC1=C(O)c2c(oc(-c3cc4ccccc4c4ccccc34)cc2=O)C(CC)(CC)C1=O [6,8,8-TRIETHYL-2-(PHENANTHREN-9-YL) DESMOSDUMOTIN B]
GI50 (KB): 11.4 µM
GI50 (PC-3): 13.7 µM
GI50 (MCF7): 9.13 µM
GI50 (A549): 18.3 µM
GI50 (HCT-8 [1]): 12.8 µM
GI50 [2]: 9.82 µM

SMILES: CCC1=C(O)c2c(oc(-c3ccc4c(c3)OCCO4)cc2=O)C(CC)(CC)C1=O
GI50 (KB): 1.26 µM
GI50 (PC-3): 1.52 µM
GI50 (MCF7): 1.89 µM
GI50 (A549): 1.52 µM
IC50 [3]: 6.5 µM
GI50 (HepG2): 1.52 µM
GI50 (HCT-8 [1]): 2.27 µM
GI50 [2]: 1.14 µM
inhibition [4]: 33%

SMILES: CCC1=C(O)C2=C(OC(c3cccc4ccccc34)CC2=O)C(CC)(CC)C1=O (stereo unspecified)
GI50 (KB): 5.93 µM
GI50 (PC-3): 12.6 µM
GI50 (A549): 7.99 µM
GI50 (HepG2): 9.02 µM
GI50 (HCT-8 [1]): 9.28 µM
GI50 [2]: 3.87 µM

SMILES: CCC1=C(O)c2c(oc(-c3ccc4c(c3)OCO4)cc2=O)C(CC)(CC)C1=O
GI50 (KB): 18.3 µM
GI50 (PC-3): 5.24 µM
GI50 (MCF7): 11.3 µM
GI50 (A549): 26.2 µM
GI50 (HepG2): 11.8 µM
GI50 (HCT-8 [1]): 13.1 µM
GI50 [2]: 17 µM

SMILES: CCC1=C(O)c2c(oc(-c3ccc(-c4ccccc4)cc3)cc2=O)C(CC)(CC)C1=O
GI50 (KB): 18.1 µM
GI50 (PC-3): 8.45 µM
GI50 (MCF7): 15.7 µM
GI50 (A549): 18.1 µM
Activity (HCT-8 [5]): inactive
GI50 (HepG2): 19.3 µM
GI50 [2]: 12.1 µM

SMILES: CCC1=C(OC)C(CC)(CC)c2oc(-c3cccc4ccccc34)c(Br)c(=O)c2C1=O
GI50 (KB): 9.13 µM
GI50 (PC-3): 10.8 µM
GI50 (MCF7): 11 µM
GI50 (A549): 4.77 µM
GI50 (HepG2): 14.5 µM
GI50 (HCT-8 [1]): 7.68 µM
GI50 [2]: 9.96 µM

SMILES: CCC1=C(OC)C(CC)(CC)c2oc(-c3cccc4ccccc34)cc(=O)c2C1=O
GI50 (KB): 11.2 µM
GI50 (PC-3): 14.7 µM
GI50 (MCF7): 20.9 µM
GI50 (A549): 16.7 µM
GI50 (HepG2): 20.7 µM
GI50 (HCT-8 [1]): 11.7 µM
GI50 [2]: 9.7 µM

SMILES: CCC1=C(O)c2c(oc(-c3ccc4c5c(cccc35)CC4)cc2=O)C(CC)(CC)C1=O
GI50 (KB): 2.17 µM
GI50 (PC-3): 6.04 µM
GI50 (MCF7): 3.62 µM
GI50 (A549): 6.04 µM
GI50 (HepG2): 4.59 µM
GI50 (HCT-8 [1]): 2.42 µM
GI50 [2]: 1.93 µM

SMILES: CCC1=C(O)c2c(oc(-c3cnc4ccccc4c3)cc2=O)C(CC)(CC)C1=O
GI50 (KB): 15.4 µM
GI50 (PC-3): 12.8 µM
GI50 (MCF7): 19.3 µM
GI50 (A549): 12.8 µM
GI50 (HepG2): 14.9 µM
GI50 (HCT-8 [1]): 12.8 µM
GI50 [2]: 14.9 µM

SMILES: CCC1=C(O)c2c(oc(-c3ccc4cc(OC)ccc4c3)cc2=O)C(CC)(CC)C1=O
GI50 (KB): 10.8 µM
GI50 (PC-3): 4.78 µM
GI50 (MCF7): 8.37 µM
GI50 (A549): 16.8 µM
GI50 (HepG2): 13.4 µM
GI50 (HCT-8 [1]): 12 µM
GI50 [2]: 9.57 µM

SMILES: CC[C@]1(O)C[C@H]2CN(CCc3c([nH]c4ccccc34)[C@@](C(=O)OC)(c3cc4c(cc3OC)N(C=O)[C@H]3[C@@](O)(C(=O)OC)[C@H](OC(C)=O)[C@]5(CC)C=CCN6CC[C@]43[C@@H]65)C2)C1 [VINCRISTINE]
GI50 (KB): 0.004 µM
GI50 (A549): 0.007 µM
GI50 (HCT-8 [1]): 0.036 µM
GI50 [2]: 9.09 µM

Continued, in another order:

GI50 (KB): 19.9 µM
GI50 (PC-3): 12.4 µM
GI50 (MCF7): 13.7 µM
GI50 (A549): 17.4 µM
GI50 (HepG2): 16.7 µM
GI50 (HCT-8 [1]): 17.4 µM
SMILES: CCC1=C(O)c2c(oc(-c3c(C)ccc4ccccc34)cc2=O)C(CC)(CC)C1=O
GI50 [2]: 19.9 µM

GI50 (KB): 0.29 µM
GI50 (PC-3): 1.45 µM
GI50 (MCF7): 1.73 µM
GI50 (A549): 1.73 µM
GI50 (HCT-8 [1]): 1.16 µM
SMILES: CC1=C(O)c2c(oc(-c3cccc4ccccc34)cc2=O)C(C)(C)C1=O [2-(NAPHTHALEN-1-YL)DESMOSDUMOTIN B]
GI50 [2]: 0.58 µM

GI50 (KB): 0.61 µM
GI50 (PC-3): 13.3 µM
GI50 (A549): 1.25 µM
IC50 [3]: 2.5 µM
GI50 (HepG2): 1.33 µM
GI50 (HCT-8 [1]): 2.56 µM
inhibition [4]: 37%
SMILES: CC1=C(O)c2c(oc(-c3ccc(C)c4ccccc34)cc2=O)C(C)(C)C1=O
GI50 [2]: 0.72 µM

GI50 (KB): 0.76 µM
GI50 (PC-3): 1.5 µM
IC50 [3]: 3.7 µM
GI50 (HepG2): 23.7 µM
GI50 (HCT-8 [1]): 1.3 µM
inhibition [4]: 36%
SMILES: CC1=C(O)c2c(oc(-c3ccc4c(c3)OCCO4)cc2=O)C(C)(C)C1=O
GI50 [2]: 0.65 µM

GI50 (KB): 0.11 µM
GI50 (PC-3): 0.91 µM
GI50 (A549): 0.23 µM
IC50 [3]: 2.4 µM
GI50 (HepG2): 0.57 µM
GI50 (HCT-8 [1]): 1.08 µM
inhibition [4]: 69%
SMILES: CC1=C(O)c2c(oc(-c3csc4ccccc34)cc2=O)C(C)(C)C1=O
GI50 [2]: 0.09 µM

GI50 (KB): 1.55 µM
GI50 (PC-3): 1.03 µM
GI50 (MCF7): 1.55 µM
GI50 (A549): 1.55 µM
IC50 [3]: 2.3 µM
GI50 (HepG2): 2.06 µM
GI50 (HCT-8 [1]): 1.03 µM
inhibition [4]: 43%
SMILES: CCC1=C(O)c2c(oc(-c3cccc4ccccc34)cc2=O)C(CC)(CC)C1=O [2-(NAPHTHALEN-1-YL)-6,8,8-TRIETHYL DESMOSDUMOTIN B]
GI50 [2]: 0.77 µM

GI50 (KB): 4.5 µM
GI50 (PC-3): 28 µM
GI50 (A549): 9.79 µM
GI50 (HepG2): 17.7 µM
GI50 (HCT-8 [1]): 15.6 µM
SMILES: CCC1=C(O)c2c(oc(-c3coc4ccccc34)cc2=O)C(CC)(CC)C1=O
GI50 [2]: 2.09 µM

GI50 (KB): 18.7 µM
GI50 (PC-3): 20.5 µM
GI50 (MCF7): 17.4 µM
GI50 (A549): 5.63 µM
GI50 (HepG2): 21.7 µM
GI50 (HCT-8 [1]): 15.9 µM
SMILES: CCC1=C(O)c2c(oc(-c3cn(C)c4ccccc34)cc2=O)C(CC)(CC)C1=O
GI50 [2]: 2.81 µM

GI50 (KB): 0.47 µM
GI50 (PC-3): 2.49 µM
GI50 (MCF7): 0.75 µM
GI50 (A549): 0.5 µM
IC50 [3]: 2.7 µM
GI50 (HepG2): 1.24 µM
GI50 (HCT-8 [1]): 0.62 µM
inhibition [4]: 50%
SMILES: CCC1=C(O)c2c(oc(-c3ccc(C)c4ccccc34)cc2=O)C(CC)(CC)C1=O
GI50 [2]: 0.27 µM

GI50 (KB): 11.2 µM
GI50 (PC-3): 3.81 µM
GI50 (MCF7): 15.2 µM
GI50 (A549): 14 µM
GI50 (HepG2): 15.7 µM
GI50 (HCT-8 [1]): 19 µM
SMILES: CCC1=C(O)c2c(oc(-c3cc4ccccc4s3)cc2=O)C(CC)(CC)C1=O
GI50 [2]: 9.9 µM

GI50 (KB): 1.67 µM
GI50 (PC-3): 2.39 µM
GI50 (MCF7): 3.59 µM
GI50 (A549): 1.48 µM
IC50 [3]: 2.7 µM
GI50 (HepG2): 1.48 µM
GI50 (HCT-8 [1]): 3.35 µM
inhibition [4]: 31%
SMILES: CCC1=C(O)c2c(oc(-c3ccc(OC)c4ccccc34)cc2=O)C(CC)(CC)C1=O
GI50 [2]: 1.56 µM

GI50 (KB): 1.41 µM
GI50 (PC-3): 16.6 µM
GI50 (MCF7): 3.22 µM
GI50 (A549): 1.86 µM
GI50 (HepG2): 8.42 µM
GI50 (HCT-8 [1]): 8.17 µM
SMILES: CCC1=C(O)c2c(oc(-c3cccc4ccccc34)cc2=O)C(CC)(CC)C1=S
GI50 [2]: 2.7 µM
